# Tested on: Plasmodium falciparum
# Assay: Antimalarial activity against asexual blood stage of Plasmodium falciparum 3D7 after 48 hrs by candle jar method
# Assay type: functional, organism-based
# Conditions: 3D7, 48 h
# Summary of the method: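 Asexual blood-stage parasites grown in B+ human erythrocytes, RPMI-1640 with 10% heat-inactivated pooled compatible serum; exposed to graded compound concentrations in triplicate, 48 h, 37 °C. Percent parasitemia inhibition versus controls from Giemsa-stained thin smears; IC50 from concentration-response curve.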
row,IC50 [µg/mL],Structure (SMILES)
1,6.01,O=C(/C=C/c1ccc(Cl)cc1)c1ccc(N2CCCC2)cc1
2,7.76,O=C(/C=C/c1ccc(Cl)cc1)c1ccc(-n2cccn2)cc1
3,8.26,O=C(/C=C/c1ccc(Cl)cc1)c1ccc(-n2ccnc2)cc1
4,1.52,O=C(/C=C/c1ccc(Cl)cc1)c1ccc(-n2cncn2)cc1
5,2.93,O=C(/C=C/c1ccc(Cl)cc1)c1ccc(-n2cccc2)cc1
6,12.3,COc1ccc(/C=C/C(=O)c2ccc(-n3cccn3)cc2)cc1
7,2.5,O=C(/C=C/c1ccc(Cl)cc1)c1ccc(-n2nnc3ccccc32)cc1

# Further lines, the compound ahead of its results:
row,Structure (SMILES),IC50 [µg/mL]
1,O=C(/C=C/c1ccc(Cl)cc1)c1ccc(N2CCCCC2)cc1,5.15
2,COc1ccc(/C=C/C(=O)c2ccc(-n3nnc4ccccc43)cc2)cc1,6.8
3,COc1cc(/C=C/C(=O)c2ccc(N3CCCCC3)cc2)cc(OC)c1OC,7.16
4,COc1cc(/C=C/C(=O)c2ccc(N3CCOCC3)cc2)cc(OC)c1OC,4.6
5,COc1cc(/C=C/C(=O)c2ccc(-n3cncn3)cc2)cc(OC)c1OC,8.03
6,O=C(/C=C/c1ccc(Cl)cc1)c1ccc(N2CCOCC2)cc1,9.1
7,COc1cc(/C=C/C(=O)c2ccc(-n3cccn3)cc2)cc(OC)c1OC,6
